We go through five molecules from ChEMBL document CHEMBL5236609, “Optimization of 1,2,4-Triazole-3-thiones toward Broad-Spectrum Metallo-β-lactamase Inhibitors Showing Potent Synergistic Activity on VIM- and NDM-1-Producing Clinical Isolates” (J Med Chem, 2022).

A short description of data set [1]: Inhibition of bacterial IMP-1 (unknown origin) expressed in Escherichia coli EXPRESS BL21(DE3) assessed as inhibition constant by measuring rate of substrate hydrolysis by UV-visible spectrophotometry. Also noted: species or system Bacteria. In a few lines:
(§1)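 Reporter-substrate assay with purified MBL (1–70 nM final) in 50 mM HEPES pH 7.5 at 30 °C. […] Inhibitor 0.5–1000 μM final. Ki derived from the v0/vi vs [I] slope assuming competitive inhibition, or from a Dixon plot. Ki given when inhibition >70%, otherwise % inhibition at 100 μM. Triplicate.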

For another data set, the system named is Pseudomonas aeruginosa. The data set is described as follows: Antimicrobial activity against blaVIM-2-producing multidrug-resistant Pseudomonas aeruginosa VA-182/00 clinical isolate assessed as meropenem MIC at 32 ug/ml by broth microdilution method (reference value: 128 ug/ml). The following applies: dose 32 µg/ml. The data set is classed as functional. Summed up:
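Inoculum was 5×10^4 CFU/well. Each inhibitor was present at a fixed 32 μg/mL, and MICs were also taken without inhibitor.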

Data set [2] is described as follows: Inhibition of bacterial VIM-2 (unknown origin) expressed in Escherichia coli EXPRESS BL21(DE3) assessed as inhibition constant by measuring rate of substrate hydrolysis by UV-visible spectrophotometry. Also noted: species or system Bacteria. In a few lines: as §1
Data set [3] is described as follows: Inhibition of bacterial NDM-1 (unknown origin) expressed in Escherichia coli EXPRESS BL21(DE3) assessed as inhibition constant by measuring rate of substrate hydrolysis by UV-visible spectrophotometry. Also noted: species or system Bacteria. In a few lines:
as §1

A short description of data set [4]: Metabolic stability in CD-1 mouse microsomes assessed as intrinsic clearance at 37 degC by LC-MS/MS analysis. The data set is classed as ADME, Microsome. Particulars: for microsomal CLint: CD-1, mouse; for Stability: mouse. Summed up:
(§2)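 Mouse liver microsomes, mixed gender, at 37 °C for 40 min; propranolol control. Reports t1/2, intrinsic clearance and % intact compound remaining at 40 min.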

The nature of data set [5]: n-Octanol/PBS partition coefficient, logD of the compound at pH 7.4 after 2 hrs by LC-MS/MS analysis. Type of data set: physicochemical. In a few lines:
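LogD from partitioning between 10 mM PBS pH 7.4 and n-octanol (1:1).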

Data set [6] is described as follows: Metabolic stability in CD-1 mouse microsomes assessed as compound remaining after 40 mins LC-MS/MS analysis. The data set is classed as ADME, Microsome. The following applies: read-out: Activity. Summed up:
as §2

The target of the next data set is T1, Insulin-degrading enzyme (Homo sapiens, UniProt P14735).
T1 sequence (P14735 whole entry): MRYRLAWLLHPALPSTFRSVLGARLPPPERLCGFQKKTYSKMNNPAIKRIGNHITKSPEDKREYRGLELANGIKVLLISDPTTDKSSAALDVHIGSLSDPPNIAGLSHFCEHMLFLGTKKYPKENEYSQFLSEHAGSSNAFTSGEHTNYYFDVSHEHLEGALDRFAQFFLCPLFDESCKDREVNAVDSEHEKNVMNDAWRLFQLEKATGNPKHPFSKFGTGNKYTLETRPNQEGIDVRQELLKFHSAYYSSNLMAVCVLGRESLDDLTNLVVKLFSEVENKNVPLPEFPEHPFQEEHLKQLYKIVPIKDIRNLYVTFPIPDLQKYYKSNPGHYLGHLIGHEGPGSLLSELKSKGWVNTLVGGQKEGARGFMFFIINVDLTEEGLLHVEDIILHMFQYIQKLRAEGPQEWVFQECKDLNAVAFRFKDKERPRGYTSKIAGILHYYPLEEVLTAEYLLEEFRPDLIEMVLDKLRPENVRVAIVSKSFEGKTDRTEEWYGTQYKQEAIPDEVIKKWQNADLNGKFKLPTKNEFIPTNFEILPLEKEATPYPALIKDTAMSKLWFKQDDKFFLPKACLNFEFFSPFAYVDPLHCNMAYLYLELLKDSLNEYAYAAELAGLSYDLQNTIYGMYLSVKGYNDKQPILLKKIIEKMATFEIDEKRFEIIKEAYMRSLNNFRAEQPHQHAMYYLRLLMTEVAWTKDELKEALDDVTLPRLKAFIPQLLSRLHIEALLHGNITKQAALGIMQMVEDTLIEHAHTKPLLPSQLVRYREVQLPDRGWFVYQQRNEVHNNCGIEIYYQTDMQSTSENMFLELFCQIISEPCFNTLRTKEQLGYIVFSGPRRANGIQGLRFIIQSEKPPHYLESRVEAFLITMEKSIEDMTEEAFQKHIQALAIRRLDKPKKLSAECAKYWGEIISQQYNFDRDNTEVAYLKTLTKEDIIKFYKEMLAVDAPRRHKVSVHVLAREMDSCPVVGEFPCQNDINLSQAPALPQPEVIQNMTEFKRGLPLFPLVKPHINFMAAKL
The data set is described as follows: Inhibition of recombinant human IDE using ATTO 655-Cys-Lys-Leu-Val-Phe-Phe-Ala-Glu-Asp-Trp as substrate measured after 45 mins by fluorescence assay.

Data set [7] can be described thus: Metabolic stability in CD-1 mouse microsomes assessed as half life at 37 degC by LC-MS/MS analysis. The data set is classed as ADME, Microsome. Summed up:
as §2

Data set [8] is described as follows: Inhibition of bacterial VIM-4 (unknown origin) expressed in Escherichia coli EXPRESS BL21(DE3) assessed as inhibition constant by measuring rate of substrate hydrolysis by UV-visible spectrophotometry. Also noted: species or system Bacteria. In a few lines: as §1
Another data set has as its target T2, Aminopeptidase N (Sus scrofa, UniProt P15145).
T2 sequence (P15145 whole entry): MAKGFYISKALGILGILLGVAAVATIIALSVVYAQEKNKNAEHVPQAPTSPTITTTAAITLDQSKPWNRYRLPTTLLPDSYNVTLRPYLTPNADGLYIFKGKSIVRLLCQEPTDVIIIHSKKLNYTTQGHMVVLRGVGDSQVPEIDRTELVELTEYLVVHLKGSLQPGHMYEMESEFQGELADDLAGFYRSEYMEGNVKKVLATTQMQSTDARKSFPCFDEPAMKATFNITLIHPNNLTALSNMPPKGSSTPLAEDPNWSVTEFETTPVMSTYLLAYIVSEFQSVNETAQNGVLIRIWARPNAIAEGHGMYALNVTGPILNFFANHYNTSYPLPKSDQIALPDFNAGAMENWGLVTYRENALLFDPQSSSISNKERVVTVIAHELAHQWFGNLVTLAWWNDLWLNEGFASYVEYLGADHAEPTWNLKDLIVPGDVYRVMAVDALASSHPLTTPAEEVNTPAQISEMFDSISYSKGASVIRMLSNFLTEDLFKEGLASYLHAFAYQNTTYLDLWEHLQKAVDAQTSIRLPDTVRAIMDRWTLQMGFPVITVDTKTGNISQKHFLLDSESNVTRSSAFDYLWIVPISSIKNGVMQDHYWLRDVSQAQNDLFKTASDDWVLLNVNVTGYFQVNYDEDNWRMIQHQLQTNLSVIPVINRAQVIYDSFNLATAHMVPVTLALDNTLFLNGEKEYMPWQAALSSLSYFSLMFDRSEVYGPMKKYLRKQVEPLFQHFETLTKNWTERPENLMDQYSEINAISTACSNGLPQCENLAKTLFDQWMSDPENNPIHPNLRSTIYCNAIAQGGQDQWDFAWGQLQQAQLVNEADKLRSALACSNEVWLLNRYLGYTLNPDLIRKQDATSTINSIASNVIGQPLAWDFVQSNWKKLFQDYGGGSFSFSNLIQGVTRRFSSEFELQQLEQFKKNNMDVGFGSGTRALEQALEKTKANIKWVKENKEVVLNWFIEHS
Nature of the data set: Inhibition of porcine APN using fluorogenic substrate H-Leu-AMC measured for 1 hr.

By Ki is commonly meant a measure of affinity in units of concentration, obtained from inhibition or displacement. Broadly, the MIC is the least concentration at which growth counts as inhibited. In general, microsomal CLint refers to the rate of metabolic loss divided by the concentration. By logD is commonly meant lipophilicity at a set pH, counting ionised and neutral species. Low readings indicate a more hydrophilic compound, high ones a more lipophilic compound. As a reminder, the IC50 is the concentration needed to halve the response being measured. Usually half-life stands for how long it takes for the measured level to halve. For the molecule `Cc1[nH]cnc1CN(Cc1c[nH]cn1)[C@@H](CCCn1c(-c2ccccc2)n[nH]c1=S)C(=O)O`, the Ki in data set [1] was found to be 4.5 µM; in data set [2] it was 0.35 µM; in data set [3], 0.038 µM; in data set [8] it was 0.42 µM. In addition, the MIC with Pseudomonas aeruginosa was determined as 8 µg/mL. In addition, in [4], the microsomal CLint came out at 5.5 µL/min/mg. Moreover, the log distribution coefficient (logD) at 2 h in data set [5] is -1.93. For the same molecule, the remaining at 40 min in data set [6] is 98.1%. For the same molecule, the IC50 on Insulin-degrading enzyme was 35 µM. Also, the half-life in data set [7] was over 40 min.

For the molecule `O=C(O)[C@H](CCn1c(-c2ccccc2)n[nH]c1=S)N(Cc1c[nH]cn1)Cc1c[nH]cn1`, the Ki in [1] stood at 6.2 µM; in data set [2], 0.21 µM; in [3], 0.04 µM; in data set [8] it was 0.23 µM. In the data set with Pseudomonas aeruginosa, the minimum inhibitory concentration (MIC) is 8 µg/mL. In data set [4], the microsomal CLint was 10.6 µL/min/mg. Besides, the logD at 2 h in [5] is -2.2. Also, in [6], the remaining at 40 min is 91.2%. For the same molecule, the IC50 at Insulin-degrading enzyme is 17 µM; against Aminopeptidase N, 27 µM. In addition, in data set [7], the half-life is over 40 min.

Regarding `O=C(O)[C@H](CCCn1c(-c2ccccc2)n[nH]c1=S)N(Cc1ccccn1)Cc1ccccn1`, the minimal inhibitory concentration (MIC) in the data set with Pseudomonas aeruginosa is 16 µg/mL. Further, the Ki in data set [2] is 0.96 µM; in [3], 0.57 µM; in [8], 0.76 µM. Further, the microsomal CLint in data set [4] is 16.5 µL/min/mg. The molecule also showed a logD at 2 h in data set [5] of 0.243. For the same molecule, the remaining at 40 min in data set [6] stood at 80.5%. In addition, the IC50 on Insulin-degrading enzyme amounted to 41 µM. The half-life in data set [7] is over 40 min.

As to `O=C(O)[C@H](CCCn1c(-c2ccccc2)n[nH]c1=S)N(Cc1c[nH]cn1)Cc1c[nH]cn1`, the MIC with Pseudomonas aeruginosa was determined as 8 µg/mL. In addition, the Ki in data set [2] was determined as 0.41 µM; in data set [3], 0.03 µM; in [8] it was 0.2 µM. In data set [4], the Stability result is reported as “Stable”. In data set [5], this molecule showed a logD at 2 h of -2.12. The IC50 on Insulin-degrading enzyme is 20 µM; on Aminopeptidase N, 30 µM. Further, the half-life in data set [7] is over 40 min.

Consider `O=C(O)[C@H](CCCn1c(-c2ccc3ccccc3c2)n[nH]c1=S)N(Cc1c[nH]cn1)Cc1c[nH]cn1`, for which the Ki in data set [1] is 4.7 µM; in data set [2] it was 0.11 µM; in data set [3], 0.03 µM; in [8] it was 0.34 µM. For the same molecule, in the data set on Pseudomonas aeruginosa, the MIC amounted to 8 µg/mL. For the same molecule, the Stability result in [4] is reported as “Stable”. This molecule returned a logD at 2 h in data set [5] of -0.823. The 50% inhibitory concentration (IC50) on Insulin-degrading enzyme was found to be 9.1 µM; on Aminopeptidase N, 16 µM. Moreover, the half-life in [7] is over 40 min.
